Consider one compound from ChEMBL document CHEMBL3351269, “Phenylimidazoles as potent and selective inhibitors of coagulation factor XIa with in vivo antithrombotic activity” (J Med Chem, 2014).

Data set [1] in a line: Half life in rabbit plasma at 0.5 mg/kg, iv. Also noted: dose 0.5 mg/kg, route intravenous. It is filed as ADME, organism-based, Oryctolagus cuniculus. A digest of the protocol:
(§1)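 Single iv dose of 0.5 mg/kg in rabbits; concentrations measured in rabbit plasma.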

For another data set, the target named is Coagulation factor IX (Homo sapiens, UniProt P00740). As to the kind of experiment: Inhibition of human coagulation factor 9a by spectrophotometric analysis. The essentials:
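Purified human factor IXa; buffer 50 mM Tris pH 7.4, 100 mM NaCl, 5 mM CaCl2, 0.5% PEG 8000, 2% DMSO; room temperature. Reaction started with enzyme added to substrate ± inhibitor, in excess substrate and inhibitor, for 10–120 min. Rate read as pNA A405 or AMC fluorescence. Duplicate IC50s from 8–11 concentrations; Ki = IC50/(1+[S]/Km), assuming competitive inhibition.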

Data set [2] is described as follows: Plasma protein binding in rabbit at 0.5 mg/kg, iv. Further details: dose 0.5 mg/kg, route intravenous. It is filed as ADME, organism-based, Oryctolagus cuniculus. The note with it: read-out: PPB (converted).
In the next data set the target is Plasma kallikrein (Homo sapiens, UniProt P03952). As to the kind of experiment: Inhibition of human plasma kallikrein using H-D-Pro-Phe-Arg-pNA as substrate. The essentials: (§2)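 Purified human enzymes; reaction started by adding enzyme to substrate with or without inhibitor, excess substrate and inhibitor over enzyme, 1% DMSO, room temperature, 10–120 min. pNA read at 405 nm. FXIa, FXIIa and chymotrypsin in HEPES pH 7.4 with NaCl, KCl and PEG; FXa and kallikrein in phosphate pH 7.5; FVIIa in HEPES with CaCl2. IC50 from duplicates over 8–11 concentrations, converted to Ki assuming competitive inhibition.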
Plasma kallikrein, sequence (P03952 20-390 limits assumed): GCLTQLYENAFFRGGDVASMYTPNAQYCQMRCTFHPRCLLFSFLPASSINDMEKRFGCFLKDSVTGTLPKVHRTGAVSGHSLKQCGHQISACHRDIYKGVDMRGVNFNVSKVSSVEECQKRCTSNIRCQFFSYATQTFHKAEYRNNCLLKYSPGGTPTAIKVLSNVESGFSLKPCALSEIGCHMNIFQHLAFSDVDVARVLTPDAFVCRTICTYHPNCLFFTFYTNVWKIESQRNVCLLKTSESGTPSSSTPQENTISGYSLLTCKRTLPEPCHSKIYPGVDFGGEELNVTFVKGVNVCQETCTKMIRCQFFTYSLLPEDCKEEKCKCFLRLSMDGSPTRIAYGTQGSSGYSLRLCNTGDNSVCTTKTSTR
Plasma kallikrein, sequence (P03952 391-638 limits assumed): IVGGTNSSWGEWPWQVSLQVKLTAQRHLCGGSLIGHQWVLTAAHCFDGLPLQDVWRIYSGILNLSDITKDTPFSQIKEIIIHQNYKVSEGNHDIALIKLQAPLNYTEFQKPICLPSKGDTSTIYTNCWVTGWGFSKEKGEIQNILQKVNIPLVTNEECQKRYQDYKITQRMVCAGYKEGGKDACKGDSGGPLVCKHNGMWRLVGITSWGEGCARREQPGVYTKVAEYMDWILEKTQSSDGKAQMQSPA

The nature of data set [3]: Inhibition of rabbit plasma kallikrein using H-D-Pro-Phe-Arg-pNA as substrate. It is filed as cell-free, Oryctolagus cuniculus.
A short description of data set [4]: Anticoagulant activity in rabbit plasma assessed as concentration required to 2 fold prolong clotting time by aPTT assay. In kind it is functional, Oryctolagus cuniculus.
Data set [5] is described as follows: Inhibition of rabbit coagulation thrombin using pyro-Glu-Pro-Argp-NA as substrate by spectrophotometric analysis. Also noted: species or system Oryctolagus cuniculus.
The target of a further data set is T1, Coagulation factor VII (Homo sapiens, UniProt P08709).
T1 sequence (P08709 whole entry): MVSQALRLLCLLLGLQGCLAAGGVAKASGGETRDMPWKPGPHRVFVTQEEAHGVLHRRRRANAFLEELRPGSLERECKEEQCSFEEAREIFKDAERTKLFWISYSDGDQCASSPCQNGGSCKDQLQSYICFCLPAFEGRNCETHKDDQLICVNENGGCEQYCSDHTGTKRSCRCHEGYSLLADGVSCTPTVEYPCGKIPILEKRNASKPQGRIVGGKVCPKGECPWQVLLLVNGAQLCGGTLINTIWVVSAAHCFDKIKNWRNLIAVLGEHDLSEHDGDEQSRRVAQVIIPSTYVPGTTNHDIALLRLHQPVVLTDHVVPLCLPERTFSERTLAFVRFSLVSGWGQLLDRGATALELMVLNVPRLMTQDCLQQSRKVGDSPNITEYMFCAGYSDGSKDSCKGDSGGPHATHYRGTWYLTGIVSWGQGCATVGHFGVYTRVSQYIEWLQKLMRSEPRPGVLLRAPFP
As to the kind of experiment: Inhibition of human coagulation factor 7a using H-(D)-Ile-Pro-Arg-pNA as substrate by spectrophotometric analysis. The essentials:
as §2

A further data set concerns the target T2, Coagulation factor XII (Homo sapiens, UniProt P00748).
T2 sequence (P00748 whole entry): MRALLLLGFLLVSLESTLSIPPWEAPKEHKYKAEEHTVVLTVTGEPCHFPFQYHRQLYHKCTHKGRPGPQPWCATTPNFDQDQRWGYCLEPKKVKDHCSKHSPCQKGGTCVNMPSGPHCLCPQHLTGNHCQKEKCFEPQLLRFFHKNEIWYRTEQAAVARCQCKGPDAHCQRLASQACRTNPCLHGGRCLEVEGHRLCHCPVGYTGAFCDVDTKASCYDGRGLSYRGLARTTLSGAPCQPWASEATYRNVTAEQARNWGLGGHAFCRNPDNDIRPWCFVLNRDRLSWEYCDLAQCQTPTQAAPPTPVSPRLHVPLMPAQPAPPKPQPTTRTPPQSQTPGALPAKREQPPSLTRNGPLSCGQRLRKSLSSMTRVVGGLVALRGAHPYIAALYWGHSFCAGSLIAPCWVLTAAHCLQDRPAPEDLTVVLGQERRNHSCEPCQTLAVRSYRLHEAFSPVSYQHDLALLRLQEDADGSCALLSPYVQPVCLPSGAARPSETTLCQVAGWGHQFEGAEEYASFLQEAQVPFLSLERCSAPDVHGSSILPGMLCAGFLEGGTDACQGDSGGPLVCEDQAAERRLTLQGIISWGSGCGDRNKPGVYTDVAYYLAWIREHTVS
As to the kind of experiment: Inhibition of human coagulation factor 12a using H-(D)-CHT-Gly-Arg-pNA as substrate by spectrophotometric analysis. A digest of the protocol: as §2

A further data set addresses Trypsin (Homo sapiens, UniProt P07477+P07478+P35030). As to the kind of experiment: Inhibition of human coagulation trypsin using N-benzoyl-Ile-Glu-(OH, OMe)-Gly-Arg-pNA as substrate by spectrophotometric analysis. It is filed as protein assay. The essentials:
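Purified enzymes (α-thrombin; trypsin) in 100 mM sodium phosphate pH 7.5, 200 mM NaCl, 0.5% PEG 8000, 1% DMSO final, room temperature. Enzyme added last to substrate ± inhibitor, with substrate and inhibitor in excess. pNA release read at 405 nm over 10−120 min. IC50 from duplicate runs over 8−11 concentrations, then converted to Ki assuming competitive inhibition, using Km.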

Another data set relates to Plasma. As to the kind of experiment: Anticoagulant activity in healthy human plasma assessed as prothrombin time by PT assay. It is filed as functional. A digest of the protocol: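 Citrated healthy-volunteer plasma spiked with inhibitor (10 mM DMSO stock diluted in plasma, up to seven concentrations). PT with Thromboplastin C-Plus: plasma warmed 3 min at 37 °C before reagent was added. Duplicates, as mean ratio to baseline control. Concentration that doubles clotting time by linear interpolation, as total plasma concentration.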

Data set [6] can be described thus: Mean residence time in rabbit plasma at 0.5 mg/kg, iv. Also noted: dose 0.5 mg/kg, route intravenous. In kind it is ADME, organism-based, Oryctolagus cuniculus. A digest of the protocol:
as §1

The target in a further data set is Coagulation factor XI (Homo sapiens, UniProt P03951). As to the kind of experiment: Inhibition of human coagulation factor 11a using p-nitroaniline as substrate assessed as substrate hydrolysis by spectrophotometrically. The essentials:
as §2

A short description of data set [7]: Volume of distribution at steady state in rabbit plasma at 0.5 mg/kg, iv. Also noted: dose 0.5 mg/kg, route intravenous. It is filed as ADME, organism-based, Oryctolagus cuniculus. The note with it: read-out: Vdss. The essentials: as §1

Some results are limits rather than exact numbers.

Coagulation factor IX, sequence (P00740 47-191 limits assumed): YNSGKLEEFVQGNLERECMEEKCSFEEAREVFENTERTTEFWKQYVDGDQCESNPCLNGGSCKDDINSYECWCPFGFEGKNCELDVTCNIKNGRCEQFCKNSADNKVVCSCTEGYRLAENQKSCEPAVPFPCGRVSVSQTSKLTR
Coagulation factor IX, sequence (P00740 227-461 limits assumed): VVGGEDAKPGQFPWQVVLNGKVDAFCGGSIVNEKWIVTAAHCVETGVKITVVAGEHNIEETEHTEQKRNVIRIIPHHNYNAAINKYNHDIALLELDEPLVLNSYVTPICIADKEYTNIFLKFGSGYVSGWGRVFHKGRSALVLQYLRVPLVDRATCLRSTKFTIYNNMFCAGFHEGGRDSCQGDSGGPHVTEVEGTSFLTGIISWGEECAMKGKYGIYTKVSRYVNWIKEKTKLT
Coagulation factor XI, sequence (P03951 19-387 limits assumed): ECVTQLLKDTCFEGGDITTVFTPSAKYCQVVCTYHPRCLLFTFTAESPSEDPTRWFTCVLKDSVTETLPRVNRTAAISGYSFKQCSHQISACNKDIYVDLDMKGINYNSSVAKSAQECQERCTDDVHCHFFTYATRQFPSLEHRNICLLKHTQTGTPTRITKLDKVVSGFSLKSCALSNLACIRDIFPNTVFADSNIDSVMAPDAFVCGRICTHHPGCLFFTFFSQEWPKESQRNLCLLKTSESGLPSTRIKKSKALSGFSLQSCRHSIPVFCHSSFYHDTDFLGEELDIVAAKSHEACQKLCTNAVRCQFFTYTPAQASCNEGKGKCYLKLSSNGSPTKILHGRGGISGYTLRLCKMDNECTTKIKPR
Coagulation factor XI, sequence (P03951 388-625 limits assumed): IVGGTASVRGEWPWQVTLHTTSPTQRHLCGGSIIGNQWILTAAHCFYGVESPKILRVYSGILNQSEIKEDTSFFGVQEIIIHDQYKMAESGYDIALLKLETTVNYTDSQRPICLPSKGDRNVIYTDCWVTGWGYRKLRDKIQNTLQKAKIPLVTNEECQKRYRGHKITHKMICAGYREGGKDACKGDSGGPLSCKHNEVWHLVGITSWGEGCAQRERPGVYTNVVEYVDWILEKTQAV

The compound `NC[C@H]1CC[C@H](C(=O)N[C@@H](Cc2ccccc2)c2nc(-c3ccc4c(N)n[nH]c4c3)c(Cl)[nH]2)CC1.O=C(O)C(F)(F)F` showed a half-life in data set [1] of 60 min. Moreover, the Ki is greater than 34.9 µM on Coagulation factor IX; 0.005 µM on Plasma kallikrein; 0.021 µM in data set [3]; greater than 20 µM in [5]; 4.22 µM on Coagulation factor VII; 9.22 µM at Coagulation factor XII. The values for the inhibition constant (Ki) at Trypsin and at Coagulation factor XI were 0.023 µM and 0.0003 µM, respectively. Moreover, the fraction unbound in data set [2] is 0.15. Also, the 2aPTT in [4] amounted to 2 µM. Besides, the 2PT in the data set on Plasma was greater than 40 µM. In addition, the mean residence time MRT in data set [6] was 36 min. Further, in data set [7], the Vd came out at 0.7 L/kg.
